Source: ChEMBL document CHEMBL3259551, “Novel delta opioid receptor agonists with oxazatricyclodecane structure” (ACS Med Chem Lett, 2014)

Tests used:
Mu-type opioid receptor [1] = target: Mu-type opioid receptor (Mus musculus, UniProt P42866); experiment: Displacement of [3H]DAMGO from mu opioid receptor in mouse whole brain […] membrane; assay type: tissue-based
Method in brief: (§1)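 Competitive binding run in duplicate. MOR used [3H]DAMGO and DOR used [3H]DPDPE, both on mouse whole-brain membranes without cerebellum. KOR used [3H]U-69,593 on guinea pig cerebellum membranes.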

[2] = target: Delta-type opioid receptor (Mus musculus, UniProt P32300); experiment: Displacement of [3H]DPDPE from delta opioid receptor in mouse whole brain […] membrane; assay type: tissue-based
Method in brief: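 Competitive binding run in duplicate. MOR used [3H]DAMGO and DOR used [3H]DPDPE, both on mouse whole-brain membranes without cerebellum.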

[3] = target: Kappa-type opioid receptor (Cavia porcellus, UniProt P41144); experiment: Displacement of [3H]U69593 from kappa opioid receptor in guinea pig cerebellum membrane; method in brief: as §1
Mus musculus [4] = species: Mus musculus; experiment: Selectivity ratio of Ki for mouse mu opioid receptor to Ki for mouse delta opioid receptor
[5] = Selectivity ratio of Ki for guinea pig kappa opioid receptor to Ki for mouse delta opioid receptor
Mu-type opioid receptor [6] = target: T1, Mu-type opioid receptor (Homo sapiens, UniProt P35372); experiment: Agonist activity at human mu opioid receptor expressed in CHO cells assessed as [35S]-GTP[gammaS] binding; assay type: cell-based
Method in brief: (§2)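 Human MOR, DOR or KOR expressed in CHO cells; [35S]GTPγS binding run in duplicate. Emax is the % of the response to DAMDO for MOR, SNC80 for DOR and U-69,593 for KOR.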

Mu-type opioid receptor [7] = target: T1, Mu-type opioid receptor; experiment: Agonist activity at human mu opioid receptor expressed in CHO cells assessed as [35S]-GTP[gammaS] binding relative to DAMDO; assay type: cell-based; method in brief: as §2
[8] = target: T2, Delta-type opioid receptor (Homo sapiens, UniProt P41143); experiment: Agonist activity at human delta opioid receptor expressed in CHO cells assessed as [35S]-GTP[gammaS] binding; assay type: functional, cell-based; method in brief: as §2
[9] = target: T2, Delta-type opioid receptor; experiment: Agonist activity at human delta opioid receptor expressed in CHO cells assessed as [35S]-GTP[gammaS] binding relative to SNC80; assay type: functional, cell-based; method in brief: as §2
[10] = target: T3, Kappa-type opioid receptor (Homo sapiens, UniProt P41145); experiment: Agonist activity at human kappa opioid receptor expressed in CHO cells assessed as [35S]-GTP[gammaS] binding; assay type: functional, cell-based; method in brief: as §2
[11] = target: T3, Kappa-type opioid receptor; experiment: Agonist activity at human kappa opioid receptor expressed in CHO cells assessed as [35S]-GTP[gammaS] binding relative to U69593; assay type: functional, cell-based; method in brief: as §2
Mu-type opioid receptor [12] = target: T1, Mu-type opioid receptor; experiment: Agonist activity at human mu opioid receptor expressed in HEK293 cells by CellKey method; assay type: cell-based
Method in brief: (§3)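 Label-free CellKey impedance biosensor readout of receptor activity in HEK293 cells expressing human MOR, DOR or KOR, run in duplicate.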

Mu-type opioid receptor [13] = target: T1, Mu-type opioid receptor; experiment: Agonist activity at human mu opioid receptor expressed in HEK293 cells by CellKey method relative to DAMDO; assay type: cell-based
[14] = target: T2, Delta-type opioid receptor; experiment: Agonist activity at human delta opioid receptor expressed in HEK293 cells by CellKey method; assay type: cell-based
Method in brief: (§4)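 Label-free CellKey impedance biosensor readout of receptor activity in HEK293 cells expressing human MOR, DOR or KOR, run in duplicate. Emax is the % of the response to DAMGO for MOR, SNC80 for DOR and (−)-U-50,488H for KOR.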

[15] = target: T2, Delta-type opioid receptor; experiment: Agonist activity at human delta opioid receptor expressed in HEK293 cells by CellKey method relative to SNC80; assay type: cell-based; method in brief: as §4
[16] = target: T3, Kappa-type opioid receptor; experiment: Agonist activity at human kappa opioid receptor expressed in HEK293 cells by CellKey method; assay type: cell-based; method in brief: as §3
[17] = target: T3, Kappa-type opioid receptor; experiment: Agonist activity at human kappa opioid receptor expressed in HEK293 cells by CellKey method relative to (-)U50488H; assay type: cell-based; method in brief: as §4
Mus musculus [18] = experiment: Analgesic activity in sc dosed mouse assessed as inhibition of acetic acid-induced writhing treated after 15 mins of acetic acid-challenge; assay type: functional
Method in brief: (§5)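 Mice dosed subcutaneously, then scored in the acetic acid writhing test and watched for convulsive behaviour. […] taken from the dose–response. Antagonist reversal tested with NTI, β-FNA or nor-BNI. Groups compared against saline-treated mice by one-way ANOVA with Bonferroni's test.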

Mus musculus [19] = experiment: Toxicity in mouse assessed as induction of convulsion at 1 to 10 mg/kg, sc; assay type: organism-based; design: dose 1-10 mg/kg, route subcutaneous; details: in vivo; method in brief: as §5

Mu-type opioid receptor (Mus musculus, UniProt P42866), sequence (P42866 whole entry): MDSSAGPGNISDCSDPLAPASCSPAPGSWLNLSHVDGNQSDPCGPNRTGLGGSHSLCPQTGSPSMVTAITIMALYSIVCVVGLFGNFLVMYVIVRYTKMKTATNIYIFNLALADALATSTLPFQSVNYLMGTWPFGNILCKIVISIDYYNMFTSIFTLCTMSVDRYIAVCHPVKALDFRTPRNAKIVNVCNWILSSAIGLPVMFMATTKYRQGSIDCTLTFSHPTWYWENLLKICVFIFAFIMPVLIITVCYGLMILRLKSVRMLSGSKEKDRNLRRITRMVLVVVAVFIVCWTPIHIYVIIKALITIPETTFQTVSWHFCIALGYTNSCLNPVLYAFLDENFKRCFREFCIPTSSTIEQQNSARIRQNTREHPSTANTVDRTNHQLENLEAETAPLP
T2 sequence (P41143 whole entry): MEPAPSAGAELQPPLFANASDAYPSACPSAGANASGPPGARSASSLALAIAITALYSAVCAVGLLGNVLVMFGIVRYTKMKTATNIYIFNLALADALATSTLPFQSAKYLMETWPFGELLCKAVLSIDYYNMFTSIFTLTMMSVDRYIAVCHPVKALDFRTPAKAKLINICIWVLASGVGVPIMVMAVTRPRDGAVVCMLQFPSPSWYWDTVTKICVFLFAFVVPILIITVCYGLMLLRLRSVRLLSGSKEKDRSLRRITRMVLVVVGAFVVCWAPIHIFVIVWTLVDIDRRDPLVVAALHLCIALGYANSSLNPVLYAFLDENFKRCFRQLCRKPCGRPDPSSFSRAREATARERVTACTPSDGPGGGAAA
Kappa-type opioid receptor (Cavia porcellus, UniProt P41144), sequence (P41144 whole entry): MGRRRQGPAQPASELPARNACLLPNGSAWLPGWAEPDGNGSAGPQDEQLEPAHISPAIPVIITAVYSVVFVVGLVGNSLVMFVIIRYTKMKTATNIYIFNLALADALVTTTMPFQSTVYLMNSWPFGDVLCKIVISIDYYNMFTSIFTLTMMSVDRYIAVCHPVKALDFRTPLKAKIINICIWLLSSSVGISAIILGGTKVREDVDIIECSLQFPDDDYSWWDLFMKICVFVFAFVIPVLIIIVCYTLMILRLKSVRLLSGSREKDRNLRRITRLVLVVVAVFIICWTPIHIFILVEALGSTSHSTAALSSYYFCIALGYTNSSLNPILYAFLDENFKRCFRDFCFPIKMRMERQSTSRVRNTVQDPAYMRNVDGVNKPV
T3 sequence (P41145 whole entry): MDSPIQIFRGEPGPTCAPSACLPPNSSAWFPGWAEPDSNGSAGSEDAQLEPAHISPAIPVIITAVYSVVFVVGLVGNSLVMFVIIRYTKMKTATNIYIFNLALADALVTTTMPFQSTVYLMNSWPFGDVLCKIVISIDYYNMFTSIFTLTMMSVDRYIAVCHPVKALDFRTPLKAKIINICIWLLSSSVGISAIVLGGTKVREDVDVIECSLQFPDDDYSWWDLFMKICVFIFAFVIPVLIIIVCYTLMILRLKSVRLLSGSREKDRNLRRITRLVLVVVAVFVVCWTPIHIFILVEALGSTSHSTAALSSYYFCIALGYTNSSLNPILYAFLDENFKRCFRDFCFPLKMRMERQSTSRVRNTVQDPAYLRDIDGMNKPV
T1 sequence (P35372 whole entry): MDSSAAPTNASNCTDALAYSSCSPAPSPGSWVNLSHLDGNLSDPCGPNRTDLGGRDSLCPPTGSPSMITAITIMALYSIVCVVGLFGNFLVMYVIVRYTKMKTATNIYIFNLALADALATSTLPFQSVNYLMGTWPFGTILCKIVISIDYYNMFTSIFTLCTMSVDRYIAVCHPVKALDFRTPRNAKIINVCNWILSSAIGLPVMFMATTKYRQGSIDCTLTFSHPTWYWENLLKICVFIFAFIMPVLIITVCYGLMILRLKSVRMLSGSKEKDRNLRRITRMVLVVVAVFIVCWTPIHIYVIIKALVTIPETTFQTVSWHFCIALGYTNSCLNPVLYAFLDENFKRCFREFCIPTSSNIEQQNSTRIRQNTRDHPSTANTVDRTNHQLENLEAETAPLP
Delta-type opioid receptor (Mus musculus, UniProt P32300), sequence (P32300 whole entry): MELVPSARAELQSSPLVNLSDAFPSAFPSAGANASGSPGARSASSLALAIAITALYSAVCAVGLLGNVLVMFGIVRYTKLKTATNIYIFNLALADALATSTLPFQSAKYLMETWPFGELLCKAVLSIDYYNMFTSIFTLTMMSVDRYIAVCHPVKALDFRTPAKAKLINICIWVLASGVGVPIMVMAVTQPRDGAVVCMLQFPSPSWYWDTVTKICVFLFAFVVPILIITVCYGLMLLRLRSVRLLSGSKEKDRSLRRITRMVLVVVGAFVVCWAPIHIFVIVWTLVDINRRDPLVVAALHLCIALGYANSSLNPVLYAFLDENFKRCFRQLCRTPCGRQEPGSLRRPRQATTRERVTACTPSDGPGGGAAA

| SMILES | Ki (Mu-type opioid receptor [1]) | Ki [2] | Ki [3] | Ratio Ki (Mus musculus [4]) | Ratio Ki [5] | EC50 (Mu-type opioid receptor [6]) | Emax (Mu-type opioid receptor [7]) | EC50 [8] | Emax [9] | EC50 [10] | Emax [11] | EC50 (Mu-type opioid receptor [12]) | Emax (Mu-type opioid receptor [13]) | EC50 [14] | Emax [15] | EC50 [16] | Emax [17] | inhibition (Mus musculus [18]) | ED50 (Mus musculus [18]; 0.25 h) | Activity (Mus musculus [19]) |
| --- | --- | --- | --- | --- | --- | --- | --- | --- | --- | --- | --- | --- | --- | --- | --- | --- | --- | --- | --- | --- |
| COc1ccc2c(c1O)[C@]13CCN(CC4CC4)[C@H](C2)[C@]12CC[C@]1(O)[C@H]3[C@H](O2)C(=O)N1Cc1ccccc1 | 47.7 nM | 175 nM | 248 nM | 0.27 | 1.4 | – | – | – | – | – | – | – | – | – | – | – | – | – | – | – |
| CC(C)CN1CC[C@@]23c4c5ccc(O)c4OCO[C@]46CC[C@@]2(O[C@H](C(=O)N4Cc2ccccc2)[C@H]63)[C@H]1C5 | 186 nM | 7 nM | 119 nM | 26.6 | 17 | 223 nM | 8.4% | 15.6 nM | 96.4% | 760 nM | 65.6% | 400 nM | 12.2% | 140 nM | 130% | 333 nM | 57.9% | – | – | – |
| CN1CC[C@@]23c4c5ccc(O)c4OCO[C@]46CC[C@@]2(O[C@H](C(=O)N4Cc2ccccc2)[C@H]63)[C@H]1C5 | 23.3 nM | 1.94 nM | 200 nM | 12 | 103 | 113 nM | 110% | 11 nM | 112% | 478 nM | 83.6% | 1350 nM | 36.1% | 141 nM | 138% | 307 nM | 79.2% | Dose-dependent effect | 5.26 mg/kg | Non-toxic |
| O=C1[C@H]2O[C@@]34CC[C@@]5(OCOc6c(O)ccc7c6[C@@]3(CCN(CC3CC3)[C@@H]4C7)[C@H]25)N1c1ccccc1 | 4.61 nM | 0.534 nM | 1.69 nM | 8.6 | 3.2 | 9 nM | 25.6% | 0.98 nM | 118% | 6.5 nM | 42.9% | 1.2 nM | 8.8% | 0.39 nM | 123% | 1.2 nM | 80.4% | – | – | – |
| O=C1[C@H]2O[C@@]34CC[C@@]5(OCOc6c(O)ccc7c6[C@@]3(CCN(CC3CC3)[C@@H]4C7)[C@H]25)N1CCc1ccccc1 | 1.75 nM | 1.16 nM | 1.94 nM | 1.5 | 1.7 | 2.1 nM | 19.7% | 0.41 nM | 103% | 3.9 nM | 51.2% | 5.2 nM | 4.8% | 0.62 nM | 90.6% | 2.4 nM | 75.8% | – | – | – |
| O=C1[C@H]2O[C@@]34CC[C@@]5(OCOc6c(O)ccc7c6[C@@]3(CCN(CC3CC3)[C@@H]4C7)[C@H]25)N1Cc1ccccc1 | 3.14 nM | 0.313 nM | 5.14 nM | 10 | 16.4 | 2.8 nM | 13.7% | 1.1 nM | 92.8% | 80.5 nM | 69.1% | 1.8 nM | 9.6% | 1.54 nM | 88.7% | 39.8 nM | 50.5% | – | – | – |
| C=CCN1C[C@H](C)N([C@H](c2ccc(C(=O)N(CC)CC)cc2)c2cccc(OC)c2)C[C@H]1C [SNC-80] | 695 nM | – | > 1000 nM | – | – | – | – | – | – | – | – | – | 6.8% | – | – | – | 5.9% | – | – | – |
| O=C1[C@H]2O[C@@]34CC[C@@]5(OCOc6c(O)ccc7c6[C@@]3(CCN(CCc3ccccc3)[C@@H]4C7)[C@H]25)N1Cc1ccccc1 | 45.9 nM | 2.59 nM | 588 nM | 17.7 | 227 | 2.3 nM | 83% | 9.2 nM | 115% | – | – | 639 nM | 40.2% | 20.5 nM | 108% | 12500 nM | 22.6% | – | – | – |
| C=CCN1CC[C@@]23c4c5ccc(O)c4OCO[C@]46CC[C@@]2(O[C@H](C(=O)N4Cc2ccccc2)[C@H]63)[C@H]1C5 | 68.4 nM | 1.23 nM | 56.6 nM | 55.8 | 46.2 | 2.7 nM | 5.4% | 6.5 nM | 94.6% | 231 nM | 74% | 5.1 nM | 11.3% | 2 nM | 77.2% | – | – | – | – | – |
